ERAP1 inh: inhibitors of human ERAP1 aminopeptidase; actives 0.15% (n = 340,000); recombinant ERAP1, Leu-AMC fluorescence, 60 min; inhibition, % at 10.7 µM; AID 652197;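 active = mean replicate inhibition of at least 30%, or all replicates individually reaching that 30% level; inactive = mean below 30% and not every replicate reaching it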;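 also: 0% = neutral control wells and 100% = L-leucinethiol positive control wells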
Target sequence (Q9NZ08 whole entry, looked up): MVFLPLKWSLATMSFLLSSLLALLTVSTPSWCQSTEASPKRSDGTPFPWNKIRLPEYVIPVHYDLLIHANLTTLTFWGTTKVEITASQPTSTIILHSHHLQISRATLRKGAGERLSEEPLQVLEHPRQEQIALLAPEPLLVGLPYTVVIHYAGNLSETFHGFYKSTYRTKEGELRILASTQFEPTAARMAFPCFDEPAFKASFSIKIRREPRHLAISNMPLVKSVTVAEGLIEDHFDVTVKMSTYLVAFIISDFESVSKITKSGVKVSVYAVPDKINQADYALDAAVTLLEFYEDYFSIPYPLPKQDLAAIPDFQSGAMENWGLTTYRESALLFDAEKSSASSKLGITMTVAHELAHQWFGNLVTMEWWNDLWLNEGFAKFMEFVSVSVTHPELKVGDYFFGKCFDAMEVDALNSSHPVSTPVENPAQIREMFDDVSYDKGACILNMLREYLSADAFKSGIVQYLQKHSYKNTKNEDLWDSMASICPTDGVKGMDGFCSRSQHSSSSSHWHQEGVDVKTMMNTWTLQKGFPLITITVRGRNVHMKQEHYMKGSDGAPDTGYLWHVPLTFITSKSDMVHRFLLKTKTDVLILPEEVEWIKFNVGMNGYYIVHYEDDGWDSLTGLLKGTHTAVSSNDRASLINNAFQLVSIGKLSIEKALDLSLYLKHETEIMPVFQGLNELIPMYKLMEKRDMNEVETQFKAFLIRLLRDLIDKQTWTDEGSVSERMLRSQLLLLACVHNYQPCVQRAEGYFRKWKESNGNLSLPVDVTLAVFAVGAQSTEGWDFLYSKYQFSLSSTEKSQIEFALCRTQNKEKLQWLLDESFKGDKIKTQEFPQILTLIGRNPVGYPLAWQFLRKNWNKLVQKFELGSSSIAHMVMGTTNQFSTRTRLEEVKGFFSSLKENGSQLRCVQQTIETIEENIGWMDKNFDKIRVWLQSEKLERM
S100A4 MyoIIA: S100A4-myosin IIA interaction inhibition; P26447; S100A4/TAMRA-MyoIIA peptide fluorescence polarization; inhibition, % at 10.7 µM; actives 0.14% (n = 360,000);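 active = mean inhibition of at least 70% across replicates, with every replicate also reaching that level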
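Test system: S100A4 monomer protein. Medium: HEPES buffer with Ca2+, pH 7.2. Reagent: fluorescent myosin IIA peptide, 5 nM. Compound dosing: single-point compound testing. Timing: 5 min between mix addition and reading. Benchmarks: DMSO neutral and TFP positive wells.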
E-selectin induc: induces E-selectin expression in human endothelial cells; AID 686992; HUVEC E-selectin immunofluorescence imaging; normalized: neutral wells 0, TNF-alpha wells 100; activation, % at 7.58 µM; actives 0.37% (n = 260,000); P16581;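 active = mean E-selectin-positive cell signal at least 10% of the positive control, reached in at least 60% of replicates, without over 20% cell loss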
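Read-out basis: % PE-positive cells; Test system: HUVEC primary endothelial cells; Technique: immunofluorescence imaging; Dosing: single-point compound dose.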
AF4-AF9 inh: blocks AF4 peptide binding to human AF9 | AlphaScreen, biotin-AF4 peptide binding to FLAG-AF9 | inhibition, % at 10 µM | actives 0.47% (n = 350,000) | AID 651704;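 active = every replicate reaching a set inhibition limit, whatever the replicate mean, cut at about 25% in these data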;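 also: 0% = plate neutral control median and 100% = total signal loss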
Ecoli rRNA inh: selective bacterial rRNA inhibition in E. coli. GFP signal change (wild-type ribosome), % (concentration not given with the values). E. coli WT GFP vs humanized-ribosome RFP mutants, fluorescence, 24 h; active compounds read low; DMSO median 0, no signal -100. actives 1.6% (n = 350,000);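 active = significant combined selectivity score with lowered wild-type GFP, culture density cut under 30%, mutant RFP and density less affected; inactive = any of these conditions unmet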
SIRT5 block: inhibitors of human sirtuin-5 desuccinylase; Q9NXA8; Purified SirT5, succinyl-peptide AMC, trypsin-coupled fluorescence; inhibition, % at 15 µM; actives 1.1% (n = 330,000); in the data active = inhibition above about 15%
Active calls of the source: *; u = inconclusive; x = not tested or not shown. Compounds with a hit are over-represented: about 3.4% of the library has one in this group of screens.

SMILES	ERAP1 inh	S100A4 MyoIIA	E-selectin induc	AF4-AF9 inh	Ecoli rRNA inh	SIRT5 block
CO[C@@H]1CN(C)C(=O)c2ccc(NC(=O)C3CCCC3)cc2OC[C@H](C)N(CCC(F)(F)F)C[C@H]1C	4	2	1	0	-4	7
COc1ccc(N2C(=O)CCC2=O)c(OC)c1	3	4	-1	-2	-1	2
C[C@H](CO)N1C[C@H](C)[C@@H](CN(C)Cc2ccccc2)Oc2cc(/C=C/c3ccccc3)ccc2S1(=O)=O	2	3	0	7	-4	-4
Cc1cc(C(=O)Nc2cccc3c2O[C@@H](CN(C)C(=O)Nc2c(C)noc2C)[C@H](C)CN([C@H](C)CO)C3=O)n(C)n1	1	-28	0	-4	-1	-1
COc1cccc(NC(=O)N[C@@H]2CC[C@H](CC(=O)N3CCN(C)CC3)O[C@H]2CO)c1	1	1	0	-1	-1	-2
COc1ccccc1CNC(=O)CCCc1cn(C)c2ccccc12	-2	-1	0	1	-25	-3
COc1cccc(CN2CCC3(CC2)CN(C(=O)C2CC2)[C@H](CO)c2c3c3ccc(OC)cc3n2C)c1	4	-1	2	8	0	4
Cc1nonc1C(=O)N/N=C/c1ccc(O)cc1O	2	0	x	0	-22*	1
Cc1cccc(C)c1NC(=O)C1c2ccccc2OCC(=O)N1Cc1ccc2c(c1)OCO2 (centres undefined)	x	-14	0	0	-22*	-2
COc1ccc(C(=O)N2C[C@@H]3[C@H](c4ccccc42)[C@@H](CO)N3Cc2ccccc2)cc1	1	-4	0	0	-6	12
O=C(NCCc1ccccc1)c1ccc2c(c1)S(=O)(=O)c1ccccc1C2=O	-1	-4	0	2	-23*	x
CC=Cc1ccc2n(c1=O)C[C@H]1[C@H](CO)[C@@H](C(=O)NC3CCC3)N(S(C)(=O)=O)[C@@H]21 (mixture of isomers)	-1	14	-1	1	2	-3
CCCc1cn(CC[C@@H]2CC[C@H](NC(=O)C3CCCC3)[C@@H](CO)O2)nn1	4	32	0	0	4	13
Cc1cc(C)n(CC(=O)NNC(=O)COc2ccc(Cl)cc2Cl)n1	1	-13	0	0	-1	15*
COc1cc(OC)c(OC)cc1CN1CCCC(C(=O)c2sccc2C)C1 (centres undefined)	-5	3	0	13	-3	-4
C[C@H](CO)N1C[C@H](C)[C@H](CN(C)C(=O)Nc2ccc3c(c2)OCO3)Oc2ccc(NC(=O)Nc3ccc4c(c3)OCO4)cc2C1=O	-4	7	0	2	0	6
CCCCC#Cc1ccc(C(=O)NNC(=O)Nc2cc(Cl)cc(Cl)c2)o1	6	-18	0	-1	-40*	-3
COc1ccccc1-n1c(SCC(=O)O)nc2c(sc(=S)n2-c2ccc(C)c(C)c2)c1=O	-4	-7	u	1	-21*	17*
CN1C=C/C(=C\c2cc[n+](C)c3ccccc23)c2ccccc21	80*	0	0	56*	-16	2
Fc1ccc(CNC2CCN(Cc3ccccc3)CC2)cc1	-3	0	x	5	4	21*
CCNC(=O)C[C@H]1CC[C@H]2[C@H](COc3ccc(NC(C)=O)cc3C(=O)N2C)O1	-1	-35	0	1	2	-3
CCS(=O)(=O)N1CCCCN2[C@@H](CO)[C@@H](c3ccc(-c4ccc(C(=O)N(C)C)cc4)cc3)[C@@H]2C1	0	9	0	-2	-7	-3
C[C@H]1CN([C@@H](C)CO)C(=O)c2cccc(NC(=O)NC3CCCCC3)c2O[C@@H]1CN(C)CC1CCCCC1	-3	-3	0	6	1	8
Cc1ccc(S(=O)(=O)Nc2ccc3c(c2)C(=O)N([C@H](C)CO)C[C@@H](C)[C@H](CN(C)C(=O)Nc2ccc(C(F)(F)F)cc2)OCCCC[C@@H](C)O3)cc1	1	-2	1	-4	2	16*
COc1ccc2c3c([nH]c2c1)[C@@H](CO)N(C(C)=O)CC31CN(Cc2ccccc2Cl)C1	0	-9	0	29*	-23	0
SMILES	ERAP1 inh	S100A4 MyoIIA	E-selectin induc	AF4-AF9 inh	Ecoli rRNA inh	SIRT5 block
CC(C)c1cc(C(C)C)c(S(=O)(=O)N2CCNCC2)c(C(C)C)c1	1	-6	7	8	-44*	-2
CCOC(=O)c1cnc2ccc(C(=O)OC)cc2c1NCCCN1CCOCC1	1	-7	0	-1	-21	3
CCOc1ccc(/C=N/NC(=O)c2[nH]ncc2Br)c(O)c1	14	-1	x	1	-34*	-4
CCCOc1ccccc1OCC(=O)Nc1ccc(S(=O)(=O)N2CCCCC2)cc1	0	-11	x	3	-6	-3
COc1cc(N/N=C(\C)c2ccc(O)c(C)c2)nc(-c2ccccc2)n1	10	2	x	2	-37*	0
Cc1ccc(C(=O)CSc2nnc(COc3cccc4cccnc34)o2)cc1	-2	8	x	5	-32*	-9
C[C@@H]1CN([C@H](C)CO)C(=O)c2cc(-c3cccc(F)c3)cnc2O[C@@H]1CN(C)C(=O)C1CCCCC1	4	4	0	-6	2	-1
COc1ccccc1-c1cn(CC[C@@H]2CC[C@H](NC(=O)c3cnccn3)[C@H](CO)O2)nn1	x	3	0	1	-3	7
COc1ccc2c3c(n(C)c2c1)[C@@H](CO)N(CC1CC1)CC31CN(Cc2ccc(F)cc2)C1	2	-6	0	30*	1	-2
O=C(CCN1CCCCC1)N[C@@H]1CC[C@@H](CCNS(=O)(=O)c2ccc(Cl)cc2)O[C@@H]1CO	0	-4	0	2	-3	0
COCCCNC(=O)CSc1nc2c(sc(=S)n2-c2cc(Cl)ccc2OC)c(=O)[nH]1	0	3	46*	-1	2	-1
O=S(=O)(NN=Cc1ccc(O)cc1O)c1cc(Cl)c(Cl)cc1Cl	-3	6	0	-1	-15*	-1

Screening data (PubChem BioAssay)
